This note sets out measurements from ChEMBL document CHEMBL4251599, “Synthesis and biological evaluation of coumarin derivatives containing imidazole skeleton as potential antibacterial agents” (Eur J Med Chem, 2018).

SMILES strings stand for the structures. pIC50: −log10 of the molar value. Converted amounts (≈) assume the structure as drawn.

The subject of assay [1] is Streptococcus agalactiae. The assay is described as follows: Antibacterial activity against Streptococcus agalactiae WB1445 after 24 hrs by two fold serial dilution method. Format: functional. The note with it: WB1445, 24 h. The procedure, abridged:
(§1)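 Broth two-fold serial dilution per CLSI, in nutrient broth. Inoculum from 24 h cultures at 28 ± 1 °C, adjusted in saline to 1×10^7-2×10^7 cfu/mL, then diluted to 1×10^5-2×10^5 cfu/mL. Test range 256 down to 0.50 µM and lower. Tubes held 24 h at 28 ± 1 °C. MIC read visually. Enrofloxacin and norfloxacin served as standards.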

The test system of assay [2] is Flavobacterium columnare. The assay is described as follows: Antibacterial activity against Flavobacterium columnare FC-G1 after 24 hrs by two fold serial dilution method. Format: functional. Conditions: FC-G1, 24 h. An outline of the steps: as §1
For assay [3], the target named is T1, Enoyl-(Acyl-carrier-protein) reductase II (Streptococcus agalactiae serotype V (strain ATCC BAA-611 / 2603 V/R), UniProt Q8E1K8).
T1 sequence (Q8E1K8 whole entry): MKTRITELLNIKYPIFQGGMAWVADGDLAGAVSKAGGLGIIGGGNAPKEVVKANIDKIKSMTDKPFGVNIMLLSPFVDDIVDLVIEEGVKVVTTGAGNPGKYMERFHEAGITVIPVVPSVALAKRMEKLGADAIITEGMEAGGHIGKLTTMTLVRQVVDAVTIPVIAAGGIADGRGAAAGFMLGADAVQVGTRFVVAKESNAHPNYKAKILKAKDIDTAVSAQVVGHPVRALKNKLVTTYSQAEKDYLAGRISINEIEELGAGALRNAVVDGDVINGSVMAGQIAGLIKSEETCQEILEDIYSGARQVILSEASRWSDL
Description: Inhibition of Streptococcus agalactiae WB1445 FabK in presence of t-O-NAC and NADH up to 1 min by spectrophotometric analysis. An outline of the steps: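 Recombinant His-tagged FabK (20 µL of 150 µg/mL stock) was assayed in 100 µL of 0.1 M ADA-DTT, pH 6.5, against compounds at 128-1 µM, with 10 µL of 4 mM t-O-NAC. Addition of 20 µL of 2 mM NADH started the reaction. Absorbance at 340 nm was read for 1 min. IC50 was estimated from dose-response curves.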

The subject of assay [4] is Streptococcus agalactiae. Description: Bactericidal activity against Streptococcus agalactiae WB1445 incubated for 24 hrs followed by re-plating on nutrient agar and measured after overnight incubation by two fold serial dilution method. The note with it: WB1445, 24 h. Format: functional. The procedure, abridged: (§2)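 After the MIC read, 100 µl from every tube without visible growth was spread on nutrient agar lacking compound. Plates were incubated overnight at 28 ± 1 °C. MBC was taken as the lowest concentration killing >99.9% of the initial population, seen as no growth on agar.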

Assay [5] deals with Flavobacterium columnare. Description: Bactericidal activity against Flavobacterium columnare FC-G1 incubated for 24 hrs followed by re-plating on nutrient agar and measured after overnight incubation by two fold serial dilution method. Format: functional. The note with it: FC-G1, 24 h. An outline of the steps: as §2
Assay [6] can be described thus: Inhibition of Escherichia coli ATCC 35150 FabI in presence of t-O-NAC and NADH up to 1 min by spectrophotometric analysis. The procedure, abridged:
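Recombinant His-tagged FabI, expressed in E. coli BL21(DE3) and purified on Ni-NTA, was used at 20 µL of 100 µg/mL stock in 0.1 M PBS-DTT. Compounds were tested at 128-1 µM with 10 µL of 4 mM t-O-NAC, and 20 µL of 2 mM NADH started the reaction. NADH oxidation was followed at 340 nm for 1 min. IC50 came from dose-response plots.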

Assay [7] relates to Staphylococcus aureus. The assay is described as follows: Antibacterial activity against Staphylococcus aureus ATCC 29213 after 24 hrs by two fold serial dilution method. Format: functional. Conditions: ATCC 29213, 24 h. The procedure, abridged: as §1
Assay [8] deals with Escherichia coli. The assay is described as follows: Bactericidal activity against Escherichia coli ATCC 35150 incubated for 24 hrs followed by re-plating on nutrient agar and measured after overnight incubation by two fold serial dilution method. Format: functional. The note with it: ATCC 35150, 24 h. The procedure, abridged: as §2
Assay [9] has as its system Escherichia coli. Description: Antibacterial activity against Escherichia coli ATCC 35150 after 24 hrs by two fold serial dilution method. Format: functional. The note with it: ATCC 35150, 24 h. The procedure, abridged: as §1
Assay [10] concerns Staphylococcus aureus. The assay is described as follows: Bactericidal activity against Staphylococcus aureus ATCC 29213 incubated for 24 hrs followed by re-plating on nutrient agar and measured after overnight incubation by two fold serial dilution method. The note with it: ATCC 29213, 24 h. Format: functional. The procedure, abridged:
as §2

With `O=c1ccc2ccc(OCCCCCCCCn3cncn3)cc2o1`, the results for the minimum inhibitory concentration (MIC) in the assay on Streptococcus agalactiae [1] and against Flavobacterium columnare [2] were 32 µM (≈ 10.9 µg/mL) and 64 µM (≈ 21.9 µg/mL), respectively. Besides, the pIC50 (usually −log10 of the IC50, conventionally taken in molar units) in assay [3] is 5.11; in assay [6] it was 4.10. The MBC (commonly the lowest tested concentration that kills the bacteria rather than only halting them) with Streptococcus agalactiae [4] was 64 µM (≈ 21.9 µg/mL); against Flavobacterium columnare [5] it was 128 µM (≈ 43.7 µg/mL).

For the molecule `Cc1cc(=O)oc2cc(OCCCCCCCCn3cnc4ccccc43)ccc12`, the MIC (usually the lowest concentration found to suppress growth) is 32 µM (≈ 12.9 µg/mL) against Streptococcus agalactiae [1], 32 µM (≈ 12.9 µg/mL) against Staphylococcus aureus [7], 16 µM (≈ 6.47 µg/mL) against Flavobacterium columnare [2] and more than 256 µM against Escherichia coli [9]. The MBC against Escherichia coli [8] is more than 256 µM; in the assay on Streptococcus agalactiae [4], 64 µM (≈ 25.9 µg/mL); with Flavobacterium columnare [5], 64 µM (≈ 25.9 µg/mL); with Staphylococcus aureus [10] it was 256 µM (≈ 104 µg/mL).

In the case of `Cc1nccn1CCCCCCOc1ccc2ccc(=O)oc2c1`, the MIC against Streptococcus agalactiae [1] is 128 µM (≈ 41.8 µg/mL); in the assay with Staphylococcus aureus [7], 64 µM (≈ 20.9 µg/mL); against Flavobacterium columnare [2], 16 µM (≈ 5.22 µg/mL); in the assay on Escherichia coli [9], 8 µM (≈ 2.61 µg/mL). The minimal bactericidal concentration (MBC) in the assay on Escherichia coli [8] was determined as 64 µM (≈ 20.9 µg/mL); against Streptococcus agalactiae [4] it was 256 µM (≈ 83.6 µg/mL); against Flavobacterium columnare [5], 32 µM (≈ 10.4 µg/mL); in the assay with Staphylococcus aureus [10], 256 µM (≈ 83.6 µg/mL). The pIC50 in assay [3] was 5.46; in assay [6] it was 5.92.

Regarding `O=c1ccc2ccc(OCCCCCCCCCCn3ccnc3)cc2o1`, the MIC against Streptococcus agalactiae [1] is 8 µM (≈ 2.95 µg/mL); with Staphylococcus aureus [7], 64 µM (≈ 23.6 µg/mL); against Flavobacterium columnare [2], 16 µM (≈ 5.9 µg/mL); in the assay with Escherichia coli [9], more than 256 µM. Also, the MBC in the assay on Escherichia coli [8] is more than 256 µM; in the assay with Streptococcus agalactiae [4] it was 16 µM (≈ 5.9 µg/mL); with Flavobacterium columnare [5], 16 µM (≈ 5.9 µg/mL); in the assay on Staphylococcus aureus [10] it was 128 µM (≈ 47.2 µg/mL). Further, the pIC50 in assay [3] is 5.30; in assay [6], less than 3.59.

With `Cc1cc(=O)oc2cc(OCCCCCCCCn3cncn3)ccc12`, the minimal inhibitory concentration (MIC) was 32 µM (≈ 11.4 µg/mL) with Streptococcus agalactiae [1], 32 µM (≈ 11.4 µg/mL) with Staphylococcus aureus [7], 16 µM (≈ 5.69 µg/mL) in the assay with Flavobacterium columnare [2] and more than 256 µM in the assay with Escherichia coli [9]. The MBC in the assay on Escherichia coli [8] was more than 256 µM; in the assay with Streptococcus agalactiae [4], 64 µM (≈ 22.7 µg/mL); against Flavobacterium columnare [5], 64 µM (≈ 22.7 µg/mL); against Staphylococcus aureus [10] it was 256 µM (≈ 91 µg/mL).

In the case of `Cc1nccn1CCCCCCCCOc1ccc2ccc(=O)oc2c1`, the MIC against Streptococcus agalactiae [1] was 4 µM (≈ 1.42 µg/mL); against Staphylococcus aureus [7], 16 µM (≈ 5.67 µg/mL); in the assay on Flavobacterium columnare [2], 2 µM (≈ 0.709 µg/mL); in the assay with Escherichia coli [9] it was more than 256 µM. Further, the MBC against Escherichia coli [8] was more than 256 µM; in the assay on Streptococcus agalactiae [4] it was 16 µM (≈ 5.67 µg/mL); against Flavobacterium columnare [5], 8 µM (≈ 2.84 µg/mL); with Staphylococcus aureus [10] it was 128 µM (≈ 45.4 µg/mL). The negative-log IC50 (pIC50) in [3] is 5.95; in [6], 3.95.

As for `O=c1ccc2ccc(OCCCCCCCCn3ccnc3)cc2o1`, the minimum inhibitory concentration (MIC) in the assay on Streptococcus agalactiae [1] was 8 µM (≈ 2.72 µg/mL); in the assay on Staphylococcus aureus [7] it was 16 µM (≈ 5.45 µg/mL); in the assay on Flavobacterium columnare [2], 4 µM (≈ 1.36 µg/mL); against Escherichia coli [9], more than 256 µM. Also, the MBC in the assay on Escherichia coli [8] was more than 256 µM; with Streptococcus agalactiae [4] it was 16 µM (≈ 5.45 µg/mL); with Flavobacterium columnare [5] it was 8 µM (≈ 2.72 µg/mL); with Staphylococcus aureus [10], 128 µM (≈ 43.6 µg/mL). The results for the pIC50 in [3] and in assay [6] were 5.56 and 3.80, respectively.

Regarding `Cc1nccn1CCCCOc1ccc2ccc(=O)oc2c1`, the MIC against Streptococcus agalactiae [1] was more than 256 µM; against Staphylococcus aureus [7] it was 256 µM (≈ 76.4 µg/mL); with Flavobacterium columnare [2], more than 256 µM; with Escherichia coli [9], 64 µM (≈ 19.1 µg/mL). The minimal bactericidal concentration (MBC) with Escherichia coli [8] is 256 µM (≈ 76.4 µg/mL); in the assay on Streptococcus agalactiae [4] it was more than 256 µM; with Flavobacterium columnare [5], more than 256 µM; in the assay with Staphylococcus aureus [10], 256 µM (≈ 76.4 µg/mL). Moreover, the pIC50 is less than 3.59 in [3] and 5.35 in [6].

Take `CCN1CCN(c2cc3c(cc2F)c(=O)c(C(=O)O)cn3C2CC2)CC1` [ENROFLOXACIN]: the MIC with Streptococcus agalactiae [1] was 8 µM (≈ 2.88 µg/mL); in the assay on Staphylococcus aureus [7], 2 µM (≈ 0.719 µg/mL); against Flavobacterium columnare [2], 2 µM (≈ 0.719 µg/mL); against Escherichia coli [9], 1 µM (≈ 0.359 µg/mL). In addition, the minimal bactericidal concentration (MBC) was 2 µM (≈ 0.719 µg/mL) in the assay on Escherichia coli [8], 16 µM (≈ 5.75 µg/mL) with Streptococcus agalactiae [4], 2 µM (≈ 0.719 µg/mL) against Flavobacterium columnare [5] and 4 µM (≈ 1.44 µg/mL) in the assay with Staphylococcus aureus [10].

As to `CCn1cc(C(=O)O)c(=O)c2cc(F)c(N3CCNCC3)cc21` [NORFLOXACIN], the MIC is 64 µM (≈ 20.4 µg/mL) in the assay with Streptococcus agalactiae [1], 32 µM (≈ 10.2 µg/mL) against Staphylococcus aureus [7], 32 µM (≈ 10.2 µg/mL) against Flavobacterium columnare [2] and 1 µM (≈ 0.319 µg/mL) against Escherichia coli [9]. Besides, the MBC is 2 µM (≈ 0.639 µg/mL) against Escherichia coli [8], 128 µM (≈ 40.9 µg/mL) against Streptococcus agalactiae [4], 128 µM (≈ 40.9 µg/mL) against Flavobacterium columnare [5] and 64 µM (≈ 20.4 µg/mL) against Staphylococcus aureus [10].
